High-throughput results (PubChem)
Casp6 inh: human caspase-6 inhibitors, primary screen, biochemical, VEID-R110 fluorescence, single point, set 2. P55212. purified caspase-6, Z-VEID-R110 cleavage fluorescence. AID 686996, 2013. 350,000 tested, 0.53% active. inhibition, % at 12.5 µM;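 active = mean inhibition across replicates at least about 35%, with every replicate also reaching that limit, limit read from the data; inconclusive = only one of the two criteria met; inactive = neither criterion met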;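 note: 0% = median of neutral control wells and 100% = no fluorescence left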
esBAF inh: Bmi1 luciferase reporter increase in mESCs, primary screen, esBAF inhibitor project, mouse ES cells, Bmi1 luciferase knock-in, single point; AID 602393, 2012; 350,000 tested, 2% active; 24 h; 100% = twice the neutral-well signal; reporter increase, % at 12.5 µM; in the data active = activation above about 40%; inconclusive = no clear call, values can overlap the other calls;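 note: 0% = median of the plate's neutral control wells and 100% = double that signal; a rise in the Bmi1 reporter signal indicates esBAF inhibition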
MITF act: activators of MITF-driven TRPM1 promoter reporter, primary screen, cell-based, SK-MEL-5, luciferase, single point; AID 588334, 2011; SK-MEL-5 TRPM1-promoter luciferase, 24 h; % of positive control, neutral wells = 0; 300,000 tested, 0.75% active; activation, % at 12.5 µM;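 active = mean activation of at least 80% with every replicate also reaching 80%; inconclusive = mean reaches 80% but some replicate falls short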;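 note: 0% = neutral control wells and 100% = parthenolide positive control wells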
XiGFP reactiv: activators of inactive X chromosome reactivation, primary screen, imaging, XiGFP fibroblasts, GFP high-content imaging, set 2; activation, % at 7.58 µM; 360,000 tested, 0.055% active; AID 743238, 2013; XiGFP mouse fibroblasts, % GFP-positive cells imaging, 3 d; cells co-treated with 5-aza-dC sensitizer; scaled so ellipticine positive control = 100%;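 active = mean normalized replicate activation at least 10% and every replicate at or above 10%; inconclusive = only one of the two criteria met; inactive = mean below 10% and not all replicates reach 10%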;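 note: 0% = median of on-plate neutral control wells and 100% = ellipticine 6 µM median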
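Schedule: 3 d treatment, 15 min room-temperature fixation; system: 68-5-11 XiGFP fibroblast line; buffer or medium: DMEM plus 5-aza-dC sensitizer; control set: ellipticine 6 µM positive control; compound: one concentration, pinned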
NSD2 inh: NSD2 histone methyltransferase inhibitors, primary screen, biochemical, AlphaScreen, single concentration, set 2; NSD2 peptide methylation, 120 min; inhibition, % at 12.5 µM; 310,000 tested, 0.54% active; in the data active = inhibition above about 50%
Wnt act: Wnt/beta-catenin pathway activators, primary screen, cell-based, plate reader, single point. Wnt/beta-catenin reporter cell assay, activator. activation, % at 9.35 µM. 300,000 tested, 1.2% active; in the data active = activation above about 30%, passing the limit was not always enough; inconclusive = no clear call, values can overlap the other calls;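 note: 0% = neutral control wells and 100% = positive control wells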
* = called active by the depositor; ? = inconclusive; . = no result shown. An excerpt weighted towards active compounds, which were near 3% of everything screened.

SMILES	Casp6 inh	esBAF inh	MITF act	XiGFP reactiv	NSD2 inh	Wnt act
CC(=Nc1ccccc1)C1=C(O)CSC1=O	.	46.0*	1.0	.	.	-1.1
Nc1nc(SCC(=O)Nc2ccccc2)[nH]c(=O)c1-c1ccccc1	-2.3	16.9	4.1	.	-1.2	-3.1
CCOC(=O)c1ccc(NC(=O)N2CCOCC2)cc1	4.2	.	25.5	-0.1	0.6	10.3
O=C(C[C@@H]1CC[C@@H](NC(=O)Cc2cccnc2)[C@@H](CO)O1)Nc1ccc(-c2ccccc2)cc1	-0.9	7.9	.	0.4	.	.
C[C@H]1CN([C@@H](C)CO)C(=O)c2cc(NC(=O)Nc3ccc(C(F)(F)F)cc3)ccc2O[C@H]1CN(C)CC1CC1	1.6	-5.3	.	3.1	.	.
O=C(NCCc1ccccc1)c1cnc2ccccc2n1	-1.3	-3.5	84.7*	0.1	-2.6	44.5*
Cc1nc(-c2ccc(NC(=O)CC(C)C)cc2)cs1	.	.	92.1*	-0.1	-3.1	37.2*
COC(=O)c1sc2nc(CSc3nc4ccc(C)cc4[nH]3)[nH]c(=O)c2c1C	.	-3.8	1.4	.	0.6	-3.0
C[C@H]1CN([C@@H](C)CO)C(=O)c2ccccc2-c2ccccc2CO[C@@H]1CN(C)C(=O)Nc1ccc2c(c1)OCO2	.	.	.	0.7	.	.
COc1ccc(-n2nc3cc(N)c(Br)cc3n2)cc1	0.1	57.0*	.	0.0	6.3	4.5
C[C@H]1CN([C@@H](C)CO)S(=O)(=O)c2ccc(-c3cncnc3)cc2O[C@@H]1CN(C)Cc1ccncc1	-1.8	-4.9	.	0.2	.	.
Cc1noc(C(=O)Nc2cccc(O)c2)c1Cl	1.9	42.8	26.5	0.0	-0.3	15.0
O=C(Nc1ccc(Cl)c(Cl)c1)c1ccc(Cn2cc(Cl)cn2)cc1	-4.0	68.6*	75.3	0.0	-3.9	-23.9
O=C(CCCc1ccccc1)NC12CC3CC(CC(C3)C1)C2	2.0	54.2*	102.3*	0.2	-3.4	0.3
O=C(Nc1ccc(N2CCCC2)cc1)c1ccc2ccccc2c1	-0.3	39.9	47.8	0.3	-0.6	32.1*
C[C@H]1CN(C)C(=O)c2cccnc2O[C@@H]1CN(C)S(C)(=O)=O	.	.	.	0.3	.	.
O=C(O)CC(c1ccc(Cl)cc1)N1Cc2ccccc2C1=O (centres undefined)	-1.8	-10.0	-3.8	0.1	0.9	-1.5
O=C(Nc1ccccc1)C1=C[C@@H](c2ccc(C(F)(F)F)cc2)C[C@@H](OCCCCO)O1	-0.3	49.8*	62.4	0.6	.	11.7
COc1ccc(CN(C)C[C@@H]2Oc3ccc(NS(=O)(=O)c4cccs4)cc3C(=O)N([C@@H](C)CO)C[C@@H]2C)cc1	1.1	-2.7	.	-0.9	.	.
CCC(CO)Nc1ccn2nc(-c3cccc(Cl)c3)cc2n1 (centres undefined)	2.5	72.3*	.	0.0	-1.0	4.4
COc1ccc(C2CC(=O)c3ccccc3O2)cc1 (centres undefined)	2.4	60.7*	125.8*	-0.1	.	42.6*
C[C@@H]1CCCCO[C@@H](CN(C)C(=O)Nc2ccc3c(c2)OCO3)[C@H](C)CN([C@H](C)CO)C(=O)c2cc(NC(=O)NC3CCCCC3)ccc2O1	.	12.5	.	0.0	.	.
CCOC(=O)c1oc2cc(O)c(CC)cc2c(=O)c1-c1cscn1	2.3	2.9	-5.2	0.0	-7.9	-0.9
COc1cc(C)ccc1OCc1cc(C(=O)NCc2ccncc2)no1	1.1	51.7*	74.8	0.0	-1.1	?
N#Cc1ccc(-c2ccc3c(c2)[C@H]2[C@H](CCN2Cc2ccc4c(c2)OCO4)[C@H](CO)N3)cc1	2.3	-6.9	.	0.2	.	.
CC(=O)Nc1ccc(NC(=O)CC2Nc3cccc4cccc(c34)NC2=O)cc1 (centres undefined)	.	-4.0	-13.3	.	7.5	.
O=C(COC(=O)C1CCN(S(=O)(=O)c2cccs2)CC1)NCc1ccccc1	-0.2	1.5	-8.3	0.0	-1.2	8.5
C[C@@H]1CN([C@H](C)CO)C(=O)c2cc(C3=CCCCC3)cnc2O[C@@H]1CN(C)C(=O)Nc1cccc(F)c1	-1.9	10.7	.	0.0	.	.
O=C(COc1ccccc1)Nc1nc2ccccc2[nH]1	.	49.1*	50.5	.	-0.8	?
